Assay results from ChEMBL document CHEMBL1137744, “Parallel synthesis, molecular modelling and further structure-activity relationship studies of new acylthiocarbamates as potent non-nucleoside HIV-1 reverse transcriptase inhibitors” (Eur J Med Chem, 2009).
Calls of active or inactive are those of the source. No cut-off for these calls is given here.

Key:
[1] = target: Human immunodeficiency virus type 1 reverse transcriptase (Human immunodeficiency virus 1, UniProt Q72547); test: Inhibition of wild-type HIV1 reverse transcriptase
[2] = Cytotoxicity against human MT4 cells by MTT assay; format: cell-based
Outline: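 Uninfected (mock-infected) MT-4 cells were exposed to compound and viability was read by MTT. CC50 is the concentration cutting viability by 50%. Values are means of three separate experiments, with triplicate samples varying by less than 10%.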

[3] = system: Human immunodeficiency virus 1; test: Ratio of EC50 for HIV1 3B expressing reverse transcriptase Y181C mutant to EC50 for HIV1 3B; format: functional
Outline: (§1)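 MT-4 cells infected with HIV-1 carrying the Y181C RT mutation, alongside wild-type virus. EC50 is the concentration giving 50% protection from virus-induced cytopathogenicity, read by MTT. Values are means of three separate experiments run in triplicate. The ratio is EC50(Y181C)/EC50(wt).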

[4] = system: Human immunodeficiency virus 1; test: Antiviral activity against HIV1 3B infected in human MT4 cells assessed as inhibition of virus-induced cytopathogenicity by MTT assay; format: functional, organism-based; settings: Human immunodeficiency virus 1, 3B
Outline: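 MT-4 cells infected with HIV-1 and read by MTT viability. EC50 is the concentration giving 50% protection of cells from virus-induced cytopathogenicity. Values are means of three separate experiments, with variation among triplicate samples under 10%.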

[5] = Selectivity index, ratio of CC50 for human MT4 cells to EC50 for HIV1 3B; format: toxicity, cell-based; settings: read-out: Ratio CC50/EC50
Outline: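 Computed as CC50/EC50. Both come from MTT readings in MT-4 cells: CC50 is 50% viability loss in mock-infected cells, and EC50 is 50% protection from HIV-1-induced cytopathogenicity. Each is the mean of three experiments.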

[6] = system: Human immunodeficiency virus 1; test: Antiviral activity against HIV1 3B expressing reverse transcriptase K103N/Y181C double mutant infected in human MT4 cells assessed as inhibition of virus-induced cytopathogenicity by MTT assay; format: functional, organism-based
[7] = system: Human immunodeficiency virus 1; test: Antiviral activity against HIV1 3B expressing reverse transcriptase Y181C mutant infected in human MT4 cells assessed as inhibition of virus-induced cytopathogenicity by MTT assay; format: functional, organism-based; settings: Human immunodeficiency virus 1, 3B; outline: as §1

SMILES	IC50 [1]	CC50 [2]	Ratio EC50 [3]	EC50 [4]	selectivity ratio [5]	Activity [6]	EC50 [7]
O=C1c2ccccc2C(=O)N1CCOC(=S)N(C(=O)c1cccnc1Cl)c1ccc(Br)cc1	700 nM	> 100000 nM	11	200 nM	> 500	inactive	2300 nM
Cc1ccc2c(c1)C(=O)N(CCOC(=S)N(C(=O)c1ccc(Cl)cc1)c1ccc([N+](=O)[O-])cc1)C2=O	300 nM	> 100000 nM	–	40 nM	> 2500	–	–
Cc1ccc(C(=O)N(C(=S)OCCN2C(=O)c3ccccc3C2=O)c2ccc(Cl)cc2)cc1	–	> 100000 nM	170	50 nM	> 2000	inactive	8500 nM
O=C1c2ccccc2C(=O)N1CCOC(=S)N(C(=O)c1cc(F)ccc1F)c1ccc(Cl)cc1	–	54000 nM	285	20 nM	2700	inactive	5700 nM
